Test results reported in article PMC5839721 (The Journal of General Physiology, 2018).
Where two headings read alike, the source gives them in different places.

Key:
human SERT [1] = target: T1, human SERT (Homo sapiens, UniProt P31645); format: cell-based; details: for increase of rate of peak current recovery from 0 M to 140 mM intracellular Na+ / change of rate of peak current recovery with intracellular Na+ concentration: extracellular Na+ 140 mM; for peak current recovery rate (monoexponential fit): fixed intracellular Na+ 140 mM, K+-free, Fig. 1 G; for dependence of the recovery rates on extracellular Na+ concentration: intracellular Na+ 140 mM, extracellular Na+ 10-140 mM; for change of rate of peak current recovery with intracellular Na+ concentration: 0 to 140 mM intracellular Na+; for kslow of peak current recovery (biexponential fit): after 30 µM substrate, ±SEM
T1 sequence (P31645 whole entry, the tested form may be a part): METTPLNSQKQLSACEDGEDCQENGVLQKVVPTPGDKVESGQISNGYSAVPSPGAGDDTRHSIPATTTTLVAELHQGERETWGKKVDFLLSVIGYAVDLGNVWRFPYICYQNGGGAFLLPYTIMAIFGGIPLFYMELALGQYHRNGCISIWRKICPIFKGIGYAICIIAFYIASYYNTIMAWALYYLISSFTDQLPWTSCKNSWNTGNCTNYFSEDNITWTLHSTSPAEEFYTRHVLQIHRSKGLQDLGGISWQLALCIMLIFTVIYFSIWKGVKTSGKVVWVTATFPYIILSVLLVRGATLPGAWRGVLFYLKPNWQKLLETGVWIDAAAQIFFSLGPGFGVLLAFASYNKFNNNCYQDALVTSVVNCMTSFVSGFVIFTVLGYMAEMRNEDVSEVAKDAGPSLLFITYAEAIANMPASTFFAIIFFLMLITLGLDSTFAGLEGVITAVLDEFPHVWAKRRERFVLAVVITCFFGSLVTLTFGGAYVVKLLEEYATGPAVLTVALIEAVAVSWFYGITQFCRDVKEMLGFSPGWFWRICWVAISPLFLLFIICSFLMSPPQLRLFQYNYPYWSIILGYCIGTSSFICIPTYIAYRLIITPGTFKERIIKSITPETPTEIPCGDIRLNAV
Procedure, shortened: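 GFP-tagged human SERT, tetracycline-inducible, in HEK293 cells seeded at low density 24 h before. Whole-cell voltage clamp with superfused pH 7.4 HEPES buffer. Na+ varied, osmolarity kept by NMDG chloride; intracellular Na+ 0–140 mM at 140 mM external. After 30 µM substrate, 10 µM 5-HT-evoked peak recovery fitted to mono- or biexponential rise; rates ±95% CI, kslow ±SEM; n = 4–7.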

human SERT [2] = target: T1, human SERT; assay: [3H]MPP+ release; format: cell-based; details: 3 µM releaser, 100 µM ouabain; for effect of monensin on efflux of [3H]MPP+: with vs without 10 µM monensin
Procedure, shortened: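 HEK293 cells with inducible GFP-tagged human SERT on poly-D-lysine coverslips (24 h) were preloaded with 0.1 µM [3H]MPP+ for 20 min at 37°C. Superfused with K+-free buffer containing 100 µM ouabain for 40 min, then 2-min fractions: three basal, four with 10 µM monensin or ethanol vehicle, five with 3 µM test compound, three with 1% SDS. Release given as percent [3H]MPP+ over time.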

Compound	increase of rate of peak current recovery from 0 M to 140 mM intracellular Na+ (human SERT [1]) [fold]	peak current recovery rate (monoexponential fit) (human SERT [1]) [s⁻¹]	dependence of the recovery rates on extracellular Na+ concentration (human SERT [1])	change of rate of peak current recovery with intracellular Na+ concentration (human SERT [1])	effect of monensin on efflux of [3H]MPP+ (human SERT [2])	other results
NCCc1c[nH]c2ccc(O)cc12 [5-HT, 5-hydroxy-tryptamine]	~6.7	4.012 ± 0.211	did not detect any dependence			
CC(N)Cc1ccc2ccccc2c1 (centres unmarked) [PAL-287]				did not change with Na^+ concentration		
CCN[C@@H](C)Cc1ccc2ccccc2c1 [PAL-1045]		0.025 ± 0.001		decreased fourfold	comparable in the absence and presence of monensin	dissociation rate from SERT (human SERT [1]; slow dissociation from the outward-facing conformation, high Na+): ~0.025 s⁻¹
CNC(C)Cc1ccc2ccccc2c1 (centres unmarked) [PAL-1046]				did not change with Na^+ concentration		
CC(N)Cc1ccc(Cl)cc1 (centres unmarked) [p-chloroamphetamine, para-chloroamphetamine]	~10		did not detect any dependence		significantly larger efflux	release of [3H]MPP+ (human SERT [2]; no monensin): substantially larger release of [^3H]MPP^+ than PAL-1045; kslow of peak current recovery (biexponential fit) (human SERT [1]; 10 mM Na+e, 140 mM intracellular Na+): 0.35 ± 0.23 s⁻¹; kslow of peak current recovery (biexponential fit) (human SERT [1]; 70 mM Na+e, 140 mM intracellular Na+): 0.10 ± 0.12 s⁻¹; kslow of peak current recovery (biexponential fit) (human SERT [1]; 70 mM Na+i, 140 mM extracellular Na+): 0.50 ± 0.11 s⁻¹; kslow of peak current recovery (biexponential fit) (human SERT [1]; 140 mM Na+e, 140 mM intracellular Na+): 0.49 ± 0.15 s⁻¹
